Experiment [1] deals with Kappa-type opioid receptor (Cavia porcellus) (UniProt P41144). Description: Inhibition of U69,593 antagonistic activity in [35S]GTP-gamma-S, assay against guinea pig Opioid receptor kappa 1. It counts as functional. A digest of the protocol: (§1)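 Agonist-stimulated binding was run with varying drug concentrations, 3 h at 25 °C, then filtration and scintillation counting. Nonspecific binding was taken with 10 µM GTPγS. Three experiments were pooled and fit by nonlinear least squares to give Ke.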
Kappa-type opioid receptor (Cavia porcellus), sequence (P41144 whole entry): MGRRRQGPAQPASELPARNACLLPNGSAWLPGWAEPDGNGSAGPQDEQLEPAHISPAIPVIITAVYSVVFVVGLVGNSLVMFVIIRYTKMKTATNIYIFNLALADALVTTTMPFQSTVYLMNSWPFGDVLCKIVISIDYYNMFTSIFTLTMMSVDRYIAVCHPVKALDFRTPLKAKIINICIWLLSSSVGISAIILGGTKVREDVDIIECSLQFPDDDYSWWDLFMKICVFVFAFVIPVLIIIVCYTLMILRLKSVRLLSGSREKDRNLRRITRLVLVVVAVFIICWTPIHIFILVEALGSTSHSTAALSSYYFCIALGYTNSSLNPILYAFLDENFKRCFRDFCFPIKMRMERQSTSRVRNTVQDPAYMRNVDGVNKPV
For orientation: GTPγS is a poorly hydrolysed GTP analogue; its binding reports G protein activation.

For experiment [2], the target named is Delta-type opioid receptor (Rattus norvegicus, UniProt P33533). Description: Inhibition of [3H]-DADLE binding to Opioid receptor delta 1 of rat brain tissue. A digest of the protocol: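 Rat brain membranes prepared daily, labelled with 2 nM [3H]DADLE. Incubation 2 h at 25 °C in 50 mM Tris-HCl pH 7.4 with 100 mM choline chloride, 3 mM MnCl2, 100 nM DAMGO to block mu sites, and protease inhibitors. Nonspecific binding was taken with 20 µM levallorphan. Radioligand was displaced by 8-10 drug concentrations. Ki came from IC50 via Cheng–Prusoff, from two pooled experiments.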
Delta-type opioid receptor (Rattus norvegicus, UniProt P33533), sequence (P33533 whole entry): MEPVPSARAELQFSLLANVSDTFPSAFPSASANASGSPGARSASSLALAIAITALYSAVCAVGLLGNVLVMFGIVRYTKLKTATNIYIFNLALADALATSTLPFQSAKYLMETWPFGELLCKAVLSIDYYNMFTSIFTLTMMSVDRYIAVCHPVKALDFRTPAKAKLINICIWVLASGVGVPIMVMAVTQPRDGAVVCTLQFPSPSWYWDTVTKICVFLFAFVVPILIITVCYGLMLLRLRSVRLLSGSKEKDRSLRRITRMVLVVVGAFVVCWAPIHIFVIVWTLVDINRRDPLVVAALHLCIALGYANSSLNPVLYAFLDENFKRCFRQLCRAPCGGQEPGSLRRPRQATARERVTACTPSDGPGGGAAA

Experiment [3] has as its target Mu-type opioid receptor (Cavia porcellus) (UniProt P97266). Description: Antagonistic activity against DAMGO and guinea pig caudate Opioid receptor mu 1 in [35S]GTP-gamma-S, assay. The class given is functional. A digest of the protocol: as §1
For experiment [4], the target named is Mu-type opioid receptor (Rattus norvegicus, UniProt P33535). Description: Inhibition of [3H]DAMGO binding to Opioid receptor mu 1 of rat brain tissue. The method in brief: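 Rat brain membranes prepared daily, labelled with [3H]DAMGO. Incubation 2 h at 25 °C in 50 mM Tris-HCl pH 7.4 with protease inhibitor cocktail. Nonspecific binding was taken with 20 µM levallorphan. Radioligand was displaced by 8-10 drug concentrations. IC50 was converted to Ki by IC50/(1+[L]/Kd), from two pooled experiments.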
Mu-type opioid receptor (Rattus norvegicus, UniProt P33535), sequence (P33535 whole entry): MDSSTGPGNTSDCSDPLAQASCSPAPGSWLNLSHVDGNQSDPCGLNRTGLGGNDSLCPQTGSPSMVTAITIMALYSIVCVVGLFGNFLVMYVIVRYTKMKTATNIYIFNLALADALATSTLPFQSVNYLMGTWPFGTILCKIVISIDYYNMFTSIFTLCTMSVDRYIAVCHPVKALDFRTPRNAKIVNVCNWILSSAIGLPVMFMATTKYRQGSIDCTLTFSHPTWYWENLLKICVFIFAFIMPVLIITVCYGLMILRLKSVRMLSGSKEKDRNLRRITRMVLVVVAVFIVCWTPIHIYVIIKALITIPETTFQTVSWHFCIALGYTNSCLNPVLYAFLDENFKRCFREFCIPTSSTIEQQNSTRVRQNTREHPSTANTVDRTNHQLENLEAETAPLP

The target of experiment [5] is Kappa-type opioid receptor (Cavia porcellus, UniProt P41144). Description: Inhibition of [3H]U-69593 binding to Opioid receptor kappa 1 of guinea pig brain. A digest of the protocol: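 Guinea pig brain membranes prepared daily, labelled with 2 nM [3H]U69,593. Incubation 2 h at 25 °C in 50 mM Tris-HCl pH 7.4 with 1 µg/mL captopril and protease inhibitors. Nonspecific binding was taken with 1 µM U69,593. Radioligand was displaced by 8-10 drug concentrations. Ki came from IC50 via IC50/(1+[L]/Kd), from two pooled experiments.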
Kappa-type opioid receptor (Cavia porcellus, UniProt P41144), sequence (P41144 whole entry): as the sequence (P41144 whole entry) above

The target in experiment [6] is T1, Delta-type opioid receptor (Homo sapiens, UniProt P41143). Description: (§2) Antagonistic activity against human cloned Opioid receptor delta 1 using DPDPE in [35S]GTP-gamma-S, assay. The class given is functional.
T1 sequence (P41143 whole entry): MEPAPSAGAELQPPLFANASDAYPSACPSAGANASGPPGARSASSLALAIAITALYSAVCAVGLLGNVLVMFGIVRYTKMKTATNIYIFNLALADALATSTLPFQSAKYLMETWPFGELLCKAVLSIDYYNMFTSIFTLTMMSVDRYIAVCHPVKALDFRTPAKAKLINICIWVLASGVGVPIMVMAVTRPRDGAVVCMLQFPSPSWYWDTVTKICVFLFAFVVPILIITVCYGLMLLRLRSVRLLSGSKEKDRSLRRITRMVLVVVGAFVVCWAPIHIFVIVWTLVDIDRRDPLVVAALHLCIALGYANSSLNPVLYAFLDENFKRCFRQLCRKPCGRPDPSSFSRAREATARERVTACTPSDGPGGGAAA
The target of experiment [7] is T2, Mu-type opioid receptor (Homo sapiens, UniProt P35372). Description: Antagonistic activity against human cloned Opioid receptor mu 1 using DAMGO in [35S]GTP-gamma-S, assay. It counts as functional.
T2 sequence (P35372 whole entry): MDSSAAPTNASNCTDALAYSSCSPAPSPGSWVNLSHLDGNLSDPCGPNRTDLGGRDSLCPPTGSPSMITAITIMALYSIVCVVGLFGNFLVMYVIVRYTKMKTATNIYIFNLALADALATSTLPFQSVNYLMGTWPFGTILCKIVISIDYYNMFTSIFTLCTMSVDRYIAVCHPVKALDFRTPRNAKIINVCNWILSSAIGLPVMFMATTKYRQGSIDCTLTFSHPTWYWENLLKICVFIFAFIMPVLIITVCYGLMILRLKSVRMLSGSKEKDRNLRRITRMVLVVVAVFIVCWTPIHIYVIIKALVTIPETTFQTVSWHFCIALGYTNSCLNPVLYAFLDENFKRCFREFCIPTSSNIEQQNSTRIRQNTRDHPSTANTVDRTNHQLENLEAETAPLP
Experiment [8] deals with T3, Kappa-type opioid receptor (Homo sapiens, UniProt P41145). Description: Antagonistic activity against human cloned Opioid receptor kappa 1 using U69,593 in [35S]GTP-gamma-S, assay. It counts as functional.
T3 sequence (P41145 whole entry): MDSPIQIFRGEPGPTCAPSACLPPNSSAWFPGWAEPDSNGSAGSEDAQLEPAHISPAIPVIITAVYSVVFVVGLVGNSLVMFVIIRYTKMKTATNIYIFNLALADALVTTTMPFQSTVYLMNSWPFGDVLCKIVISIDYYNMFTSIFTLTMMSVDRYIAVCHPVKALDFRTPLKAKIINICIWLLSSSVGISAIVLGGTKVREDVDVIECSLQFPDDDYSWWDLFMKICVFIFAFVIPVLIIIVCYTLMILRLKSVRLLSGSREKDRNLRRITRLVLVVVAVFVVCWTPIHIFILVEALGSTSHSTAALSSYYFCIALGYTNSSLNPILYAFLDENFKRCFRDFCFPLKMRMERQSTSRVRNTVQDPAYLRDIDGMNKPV
Experiment [9] addresses Opioid receptors; delta & kappa (Homo sapiens) (UniProt P41145+P41143). Description: Selectivity ratio of delta and kappa opioid receptor. It counts as protein assay.
For experiment [10], the target named is T1, Delta-type opioid receptor. Description: Binding affinity towards human cloned Opioid receptor delta 1 using [3H]Cl-DPDPE.
The target of experiment [11] is T3, Kappa-type opioid receptor. Description: Binding affinity towards human cloned Opioid receptor kappa 1 using [3H]U-69593.
Experiment [12] concerns the target T2, Mu-type opioid receptor. Description: Binding affinity towards human cloned Opioid receptor mu 1 using [3H]DAMGO.
The target in experiment [13] is T2, Mu-type opioid receptor.
Experiment [14] concerns the target T2, Mu-type opioid receptor. Description: Antagonistic activity against human cloned Opioid receptor mu 1 using DPDPE in [35S]GTP-gamma-S, assay. The class given is functional. The note with it: read-out: pA2 (converted).
For experiment [15], the target named is T3, Kappa-type opioid receptor. Description: Antagonistic activity against human cloned kOpioid receptor kappa 1 using U69,593 in [35S]GTP-gamma-S, assay. It counts as functional. The note with it: read-out: pA2 (converted). A digest of the protocol: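 Membranes from CHO cells transfected with cloned human κ opioid receptor. Antagonism is measured as inhibition of U69,593-stimulated [35S]GTPγS binding and expressed as a Ke value.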

In experiment [16] the target is T1, Delta-type opioid receptor. The experiment is described as §2. It counts as functional. The note with it: read-out: pA2 (converted).
The target of experiment [17] is Opioid receptors; mu & kappa (Homo sapiens) (UniProt P41145+P35372). Description: Selectivity ratio of mu and kappa opioid receptor. It counts as protein assay.
Opioid receptors; mu & kappa (Homo sapiens), sequence (P35372 whole entry, looked up): as the sequence (P35372 whole entry) above
Opioid receptors; mu & kappa (Homo sapiens), sequence (P41145 whole entry, looked up): as the sequence (P41145 whole entry) above

As usually defined, the Ki is a dissociation constant, usually derived from enzyme kinetics or from competition with a known ligand.

“And” between values parts separate entries of the source, which are not always exact repeats. Equal values may be shown once.

Mu-type opioid receptor (Cavia porcellus), sequence (P97266 whole entry): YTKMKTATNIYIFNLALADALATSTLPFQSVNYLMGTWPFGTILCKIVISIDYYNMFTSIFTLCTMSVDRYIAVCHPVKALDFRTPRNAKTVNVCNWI
Opioid receptors; delta & kappa (Homo sapiens), sequence (P41143 whole entry, looked up): as the sequence (P41143 whole entry) above
Opioid receptors; delta & kappa (Homo sapiens), sequence (P41145 whole entry, looked up): as the sequence (P41145 whole entry) above

Turning to `CC(C)[C@@H](CN1CC[C@@](C)(c2cccc(O)c2)[C@@H](C)C1)NC(=O)[C@@H]1Cc2ccc(O)cc2CN1`, the Ke in experiment [1] is 4.2 nM; in [3] it was 11 nM. In addition, the values for the Ki (in experiment [2]; at Mu-type opioid receptor [4]; in [5]) were above 4900 nM, 596 nM and 9.8 nM, respectively.
On to `CC(C)[C@@H](CN1CC[C@@](C)(c2cccc(O)c2)[C@@H](C)C1)NC(=O)[C@H]1Cc2ccc(O)cc2CN1` [JDTIC], for which the Ke in experiment [6] turned out to be 79.3 nM; at Mu-type opioid receptor [7], 3.41 nM; in experiment [1], 0.02 nM; in experiment [3] it was 2.16 nM; in experiment [8] it was 0.01 nM. Besides, the values for the inhibition constant (Ki) (in experiment [2]; at Mu-type opioid receptor [4]) were 301 nM and 3.73 nM, respectively.
Regarding `CC(=O)N1Cc2cc(O)ccc2C[C@@H]1C(=O)N[C@H](CN1CC[C@@](C)(c2cccc(O)c2)[C@@H](C)C1)C(C)C`, the Ke was determined as 19.6 nM in experiment [1] and 17.4 nM in experiment [3]. For the same compound, the Ki in experiment [2] is above 4900 nM; on Mu-type opioid receptor [4], 764 nM; in [5], 146 nM. The Delta/kappa in [9] is > 34 and 15.
On to `CC(C)[C@@H](CN1CC[C@@](C)(c2cccc(O)c2)[C@@H](C)C1)NC(=O)[C@H]1Cc2ccc(O)cc2CN1C(=O)CN(C)C`, for which the Ke in [6] was 299 nM; at Mu-type opioid receptor [7], 21.2 nM; in experiment [1] it was 0.16 nM; in [3] it was 29 nM; in [8] it was 1.1 nM. In addition, the inhibitory constant (Ki) in experiment [10] is 175 nM; in [11], 16.2 nM; in [2], above 3400 nM; on Mu-type opioid receptor [4], 164 nM; in experiment [5], 15.5 nM; at Mu-type opioid receptor [12], 13.2 nM.
`CC(C)[C@@H](CN1CC[C@@](C)(c2cccc(O)c2)[C@@H](C)C1)NC[C@H]1Cc2ccc(O)cc2CN1`: the Ke in experiment [6] is 427 nM; on Mu-type opioid receptor [13] it was 14.3 nM; in experiment [1], 0.2 nM; in [3], 12.8 nM; in experiment [8], 0.14 nM. Moreover, the Ki is 83.6 nM in experiment [10]; 1.82 nM in experiment [11]; above 4900 nM in [2]; 0.63 nM in [5]; 3.8 nM at Mu-type opioid receptor [12].
In the case of `CC(C)[C@@H](CN1CC[C@@](C)(c2cccc(O)c2)[C@@H](C)C1)NC(=O)[C@@H](N)Cc1ccc(O)cc1` (stereo in doubt; form 2) [listing 1 of 2 here], the Ki was above 5050 nM in experiment [2], 633 nM at Mu-type opioid receptor [4] and 16 nM in experiment [5].
With `N=C(N)Nc1ccc2[nH]c3c(c2c1)C[C@@]1(O)[C@H]2Cc4ccc(O)c5c4[C@@]1(CCN2CC1CC1)[C@H]3O5` [GUANIDINONALTRINDOLE], the Kb was 3.24 nM at Mu-type opioid receptor [14], 0.0398 nM in experiment [15] and 15.5 nM in [16]. Also, the results for the inhibition constant (Ki) (in [2]; on Mu-type opioid receptor [4]; in experiment [5]) were 70 nM, 36.9 nM and 0.18 nM, respectively. For the same compound, in [9], the Delta/kappa is 389. Also, the Mu/kappa ratio in experiment [17] turned out to be 206.
Take `CC(C)[C@@H](CN1CC[C@@](C)(c2cccc(O)c2)[C@@H](C)C1)NC(=O)[C@H]1Cc2ccc(O)cc2CN1C`: the Ke was 120 nM in experiment [6]; 8.92 nM at Mu-type opioid receptor [7]; 0.37 nM in experiment [1]; 12.7 nM in experiment [3]; 0.1 nM in experiment [8]. The Ki stood at 118 nM in experiment [10]; 1.01 nM in experiment [11]; 616 nM in experiment [2]; 37 nM on Mu-type opioid receptor [4]; 0.053 nM in [5]; 8.86 nM on Mu-type opioid receptor [12].
Take `Oc1ccc2c3c1O[C@H]1c4[nH]c5c(c4C[C@@]4(O)[C@@H](C2)N(CC2CC2)CC[C@]314)C[C@@]1(O)[C@H]2Cc3ccc(O)c4c3[C@@]1(CCN2CC1CC1)[C@H]5O4`: in experiment [6], the Ke was 4.4 nM.
Regarding `CC(C)[C@@H](CN1CC[C@](C)(c2cccc(O)c2)[C@H](C)C1)NC(=O)[C@H]1Cc2ccc(O)cc2CN1`, the Ke in experiment [1] turned out to be 16.7 nM; in experiment [3] it was 178 nM. Further, the Ki in experiment [2] was 144 nM; at Mu-type opioid receptor [4], 138 nM; in experiment [5], 17.5 nM.
For the compound `CC(C)[C@@H](CN1CC[C@@](C)(c2cccc(O)c2)[C@@H](C)C1)NC(=O)[C@@H](N)Cc1ccc(O)cc1` (stereo in doubt; form 2) [listing 2 of 2 here], the figures for the Ke in experiment [1] and in [3] were 30 nM and 16.5 nM, respectively.
Consider `CC(C)[C@@H](CN1CC[C@@](C)(c2cccc(O)c2)[C@@H](C)C1)NC(=O)[C@@H](N)Cc1ccc(O)cc1` (stereo in doubt; form 1) [listing 1 of 2 here], for which the figures for the Ke in [1] and in experiment [3] were 44.6 nM and 12 nM, respectively.
With `CC(C)[C@@H](CN1CC[C@@](C)(c2cccc(O)c2)[C@@H](C)C1)NC(=O)[C@@H](N)Cc1ccc(O)cc1` (stereo in doubt; form 1) [listing 2 of 2 here], the Ki in experiment [2] was above 5050 nM; on Mu-type opioid receptor [4], 208 nM; in [5], 20.4 nM.
Take `CC(C)[C@@H](CN1CC[C@@](C)(c2cccc(O)c2)[C@@H](C)C1)NC(=O)[C@H]1Cc2ccccc2CN1`: the values for the Ke (on Mu-type opioid receptor [7]; in experiment [8]) were 8.38 nM and 2.95 nM, respectively. In addition, the Ki in experiment [10] is 1090 nM; in experiment [11] it was 2.18 nM; in experiment [2] it was above 4900 nM; at Mu-type opioid receptor [4], 775 nM; in experiment [5], 2.1 nM; on Mu-type opioid receptor [12] it was 33.1 nM.

The values above are taken from ChEMBL document CHEMBL1145840, “Identification of (3R)-7-hydroxy-N-((1S)-1-[[(3R,4R)-4-(3-hydroxyphenyl)- 3,4-dimethyl-1-piperidinyl]methyl]-2-methylpropyl)-1,2,3,4-tetrahydro- 3-isoquinolinecarboxamide as a novel potent and selective opioid kappa receptor antagonist” (J Med Chem, 2003).
